This note sets out measurements from ChEMBL document CHEMBL5678808, “Human target validation of phosphoinositide 3-kinase (PI3K)β: effects on platelets and insulin sensitivity, using AZD6482 a novel PI3Kβ inhibitor” (J Thromb Haemost, 2012).

Data set [1] has as its target Epidermal growth factor receptor (Homo sapiens, UniProt P00533). The experiment in a line: Inhibition of human EGFR.
The target of data set [2] is Cyclin-dependent kinase 2/cyclin E1 (Homo sapiens, UniProt P24941). The experiment in a line: Inhibition of human CDK2/Cyclin E. In kind it is protein-complex assay.
Data set [3] concerns the target Glycogen synthase kinase-3 beta (Homo sapiens) (UniProt P49841). Description: Inhibition of human GSK3b at 10 uM relative to control.
Data set [4] addresses Proto-oncogene tyrosine-protein kinase LCK (Mus musculus) (UniProt P06240). The experiment in a line: Inhibition of mouse LCK at 10 uM relative to control.
For data set [5], the target named is Ribosomal protein S6 kinase alpha-1 (Homo sapiens) (UniProt Q15418). Description: Inhibition of MAPK Activated Protein Kinase-1a (unknown origin) at 10 uM relative to control.
The target of data set [6] is cAMP-dependent protein kinase (PKA) (Homo sapiens) (UniProt P22694+P17612+P22612). Description: Inhibition of PKA (unknown origin) at 10 uM relative to control. In kind it is protein assay.
Data set [7] can be described thus: Inhibition of […] mouse thymoma viral oncogene homolog 1 (unknown origin) at 10 uM relative to control. The settings on record: Homo sapiens, condition thrombotic disease.
Data set [8] addresses MAP kinase-activated protein kinase 5 (Homo sapiens) (UniProt Q8IW41). The experiment in a line: Inhibition of human MAPKAPK5 at 10 uM relative to control.
In data set [9] the target is Ribosomal protein S6 kinase alpha-5 (Homo sapiens) (UniProt O75582). The experiment in a line: Inhibition of human MSK1 at 10 uM relative to control.
For data set [10], the target named is Ribosomal protein S6 kinase alpha-3 (Homo sapiens) (UniProt P51812). The experiment in a line: Inhibition of human MAPKAPK1B at 10 uM relative to control.
For another data set, the system named is Rattus norvegicus. The experiment in a line: Insulin sensitizing activity in Sprague-Dawley rat hyperinsulinemic-euglycemic glucose clamp model assessed as basal glucose level during infusion of human insulin at 1000 ug/kg/min, iv for 2 mins followed by 50 ug/kg/min, iv for 28 mins by colorimetry (reference value: 8.1 +/- 0.7 mM). It counts as functional. The settings on record: time 30 min, 0.5 h. Summed up: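 Anesthetized rats; hyperinsulinemic–euglycemic clamp with human insulin infused. A baseline clamp (Clamp1) was followed by a second clamp (Clamp2) with vehicle or drug i.v. The drug was given as a low dose (1000 μg kg−1 + 50 μg kg min−1) or a high dose (6000 μg kg−1 + 300 μg kg min−1). Steady-state glucose infusion rate for euglycemia was recorded, with plasma glucose, human insulin and total insulin; mean ± SEM, n = 4–5/group.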

Data set [11] can be described thus: Toxicity in Sprague-Dawley rat assessed as change in blood pressure at 30000 ug/kg, iv for 2 mins followed by 1500 ug/kg/min, iv for 28 mins. In kind it is organism-based. As to conditions: in vivo, 30 mg/kg, 0.5 h, time 30 min.
Data set [12] can be described thus: Toxicity in Sprague-Dawley rat hyperinsulinemic-euglycemic glucose clamp model assessed as increase in blood pressure at 1000 ug/kg/min, iv for 2 mins followed by 50 ug/kg/min, iv for 28 mins. In kind it is organism-based. The settings on record: in vivo, 0.5 h, time 30 min. The essentials: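 Anesthetized rats underwent two consecutive hyperinsulinemic–euglycemic clamps with human insulin infusion: a baseline Clamp1, then Clamp2 with vehicle or AZD6482 i.v. (n = 4–5/group). Blood pressure and heart rate were followed during control periods and after drug administration. Steady-state glucose infusion rate maintained euglycemia.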

The nature of data set [13]: Volume of distribution at steady state in human at 0.9 to 455.8 mg, iv administered for 3 hrs via infusion by LC-MS/MS analysis. It counts as ADME, organism-based. The settings on record: in vivo, dose 0.9-455.8 mg. The essentials: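 Healthy male volunteers (18–36 years) in a randomized, double-blind, placebo-controlled single ascending-dose study received a 3-h i.v. infusion. Plasma drug levels were measured by protein precipitation then LC-MS/MS (LLOQ 0.005 μm). Non-compartmental pharmacokinetic analysis was used; median (range) across dose levels reported.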

The structures appear in SMILES notation.

Chain of Epidermal growth factor receptor (P00533 whole entry): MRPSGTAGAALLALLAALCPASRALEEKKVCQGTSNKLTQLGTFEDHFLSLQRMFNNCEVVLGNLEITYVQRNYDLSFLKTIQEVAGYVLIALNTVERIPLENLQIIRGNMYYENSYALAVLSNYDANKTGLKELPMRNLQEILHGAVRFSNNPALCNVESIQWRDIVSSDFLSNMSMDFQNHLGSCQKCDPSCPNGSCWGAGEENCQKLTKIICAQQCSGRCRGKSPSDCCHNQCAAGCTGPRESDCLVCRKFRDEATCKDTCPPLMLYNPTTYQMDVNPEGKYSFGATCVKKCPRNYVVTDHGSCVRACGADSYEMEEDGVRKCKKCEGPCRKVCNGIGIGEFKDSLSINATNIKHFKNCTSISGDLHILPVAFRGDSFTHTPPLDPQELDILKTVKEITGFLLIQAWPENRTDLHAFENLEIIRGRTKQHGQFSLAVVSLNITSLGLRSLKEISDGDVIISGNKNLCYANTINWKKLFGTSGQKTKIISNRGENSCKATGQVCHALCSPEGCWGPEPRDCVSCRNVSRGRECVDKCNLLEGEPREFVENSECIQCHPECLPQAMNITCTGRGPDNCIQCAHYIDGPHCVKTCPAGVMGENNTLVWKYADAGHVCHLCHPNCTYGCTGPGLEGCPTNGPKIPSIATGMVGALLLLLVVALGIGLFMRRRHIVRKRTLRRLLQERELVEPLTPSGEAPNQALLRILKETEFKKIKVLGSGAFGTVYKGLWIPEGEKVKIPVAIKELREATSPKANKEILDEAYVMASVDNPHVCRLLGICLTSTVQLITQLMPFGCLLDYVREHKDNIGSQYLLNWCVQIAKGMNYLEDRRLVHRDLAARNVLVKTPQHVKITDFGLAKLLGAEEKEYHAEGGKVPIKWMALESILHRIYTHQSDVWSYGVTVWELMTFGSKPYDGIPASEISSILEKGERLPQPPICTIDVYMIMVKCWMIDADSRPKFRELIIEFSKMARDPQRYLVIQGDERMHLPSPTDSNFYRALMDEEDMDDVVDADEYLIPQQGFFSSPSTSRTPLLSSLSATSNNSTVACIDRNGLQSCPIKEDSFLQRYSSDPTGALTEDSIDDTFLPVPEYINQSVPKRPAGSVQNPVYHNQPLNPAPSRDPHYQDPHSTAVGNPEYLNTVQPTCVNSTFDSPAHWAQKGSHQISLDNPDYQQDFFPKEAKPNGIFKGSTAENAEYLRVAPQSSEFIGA
Chain of Glycogen synthase kinase-3 beta (Homo sapiens) (P49841 whole entry, looked up): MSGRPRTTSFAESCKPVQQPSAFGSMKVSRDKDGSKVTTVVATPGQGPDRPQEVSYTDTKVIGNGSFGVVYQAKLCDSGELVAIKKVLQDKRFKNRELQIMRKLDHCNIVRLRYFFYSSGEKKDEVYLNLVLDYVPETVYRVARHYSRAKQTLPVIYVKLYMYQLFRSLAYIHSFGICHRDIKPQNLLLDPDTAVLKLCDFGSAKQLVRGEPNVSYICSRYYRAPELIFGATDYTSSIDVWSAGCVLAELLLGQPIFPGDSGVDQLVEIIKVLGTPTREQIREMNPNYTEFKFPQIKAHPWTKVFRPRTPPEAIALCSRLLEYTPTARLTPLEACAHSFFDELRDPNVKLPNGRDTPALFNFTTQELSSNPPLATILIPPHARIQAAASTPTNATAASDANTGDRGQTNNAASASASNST
Chain of Ribosomal protein S6 kinase alpha-5 (Homo sapiens) (O75582 whole entry, looked up): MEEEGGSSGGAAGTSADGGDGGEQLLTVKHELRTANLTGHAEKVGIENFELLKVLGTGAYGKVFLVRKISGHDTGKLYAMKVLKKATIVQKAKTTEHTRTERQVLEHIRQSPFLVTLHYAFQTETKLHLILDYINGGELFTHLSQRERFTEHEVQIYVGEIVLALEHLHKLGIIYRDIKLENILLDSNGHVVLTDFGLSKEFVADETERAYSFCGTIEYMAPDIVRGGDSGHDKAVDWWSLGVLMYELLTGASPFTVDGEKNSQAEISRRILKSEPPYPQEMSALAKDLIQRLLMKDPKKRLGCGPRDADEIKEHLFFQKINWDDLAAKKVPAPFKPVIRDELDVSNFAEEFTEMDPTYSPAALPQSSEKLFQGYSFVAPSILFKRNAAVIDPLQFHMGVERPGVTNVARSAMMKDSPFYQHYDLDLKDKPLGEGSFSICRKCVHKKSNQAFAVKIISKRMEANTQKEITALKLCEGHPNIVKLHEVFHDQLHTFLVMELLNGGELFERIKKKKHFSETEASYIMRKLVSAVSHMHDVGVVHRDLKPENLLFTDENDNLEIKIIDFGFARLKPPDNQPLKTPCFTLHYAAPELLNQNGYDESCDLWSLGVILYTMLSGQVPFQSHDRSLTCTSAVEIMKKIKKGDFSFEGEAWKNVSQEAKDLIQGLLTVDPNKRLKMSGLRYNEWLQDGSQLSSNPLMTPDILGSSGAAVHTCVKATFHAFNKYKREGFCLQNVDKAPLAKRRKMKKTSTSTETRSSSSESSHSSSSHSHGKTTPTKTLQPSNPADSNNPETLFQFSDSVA
Chain of Ribosomal protein S6 kinase alpha-3 (Homo sapiens) (P51812 whole entry, the tested form may be a part): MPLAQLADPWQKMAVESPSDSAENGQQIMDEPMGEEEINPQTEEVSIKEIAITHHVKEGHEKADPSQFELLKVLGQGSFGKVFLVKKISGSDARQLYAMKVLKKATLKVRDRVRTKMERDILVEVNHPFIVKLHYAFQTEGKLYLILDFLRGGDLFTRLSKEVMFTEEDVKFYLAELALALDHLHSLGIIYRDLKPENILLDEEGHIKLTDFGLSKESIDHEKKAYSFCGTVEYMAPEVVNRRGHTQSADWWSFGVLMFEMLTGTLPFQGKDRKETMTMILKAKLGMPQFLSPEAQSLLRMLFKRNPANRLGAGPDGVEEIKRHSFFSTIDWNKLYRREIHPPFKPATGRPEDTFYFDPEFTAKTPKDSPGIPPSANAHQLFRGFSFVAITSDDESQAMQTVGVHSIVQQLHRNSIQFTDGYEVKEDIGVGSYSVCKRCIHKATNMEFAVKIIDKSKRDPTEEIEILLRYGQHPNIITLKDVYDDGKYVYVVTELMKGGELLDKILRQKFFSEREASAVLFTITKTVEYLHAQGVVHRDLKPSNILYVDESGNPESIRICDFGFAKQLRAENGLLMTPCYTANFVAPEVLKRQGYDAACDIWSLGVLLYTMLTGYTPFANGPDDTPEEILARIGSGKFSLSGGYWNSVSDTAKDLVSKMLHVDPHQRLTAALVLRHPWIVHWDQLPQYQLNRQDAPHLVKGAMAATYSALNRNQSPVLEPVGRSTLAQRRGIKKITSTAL
Chain of Proto-oncogene tyrosine-protein kinase LCK (Mus musculus) (P06240 whole entry, looked up): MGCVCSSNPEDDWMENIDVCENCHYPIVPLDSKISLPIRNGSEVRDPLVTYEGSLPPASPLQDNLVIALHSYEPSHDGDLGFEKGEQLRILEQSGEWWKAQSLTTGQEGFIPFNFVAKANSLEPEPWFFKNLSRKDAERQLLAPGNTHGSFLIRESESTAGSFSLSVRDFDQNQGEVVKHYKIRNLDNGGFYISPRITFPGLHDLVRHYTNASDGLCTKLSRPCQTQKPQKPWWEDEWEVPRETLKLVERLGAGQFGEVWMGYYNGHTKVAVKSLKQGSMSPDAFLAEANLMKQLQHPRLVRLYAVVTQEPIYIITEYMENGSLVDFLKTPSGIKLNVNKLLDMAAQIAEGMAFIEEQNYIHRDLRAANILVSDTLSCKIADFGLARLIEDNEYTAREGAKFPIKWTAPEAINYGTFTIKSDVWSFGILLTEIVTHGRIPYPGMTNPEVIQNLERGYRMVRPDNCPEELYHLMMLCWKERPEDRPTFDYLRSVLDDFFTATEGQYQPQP
Chain of MAP kinase-activated protein kinase 5 (Homo sapiens) (Q8IW41 whole entry): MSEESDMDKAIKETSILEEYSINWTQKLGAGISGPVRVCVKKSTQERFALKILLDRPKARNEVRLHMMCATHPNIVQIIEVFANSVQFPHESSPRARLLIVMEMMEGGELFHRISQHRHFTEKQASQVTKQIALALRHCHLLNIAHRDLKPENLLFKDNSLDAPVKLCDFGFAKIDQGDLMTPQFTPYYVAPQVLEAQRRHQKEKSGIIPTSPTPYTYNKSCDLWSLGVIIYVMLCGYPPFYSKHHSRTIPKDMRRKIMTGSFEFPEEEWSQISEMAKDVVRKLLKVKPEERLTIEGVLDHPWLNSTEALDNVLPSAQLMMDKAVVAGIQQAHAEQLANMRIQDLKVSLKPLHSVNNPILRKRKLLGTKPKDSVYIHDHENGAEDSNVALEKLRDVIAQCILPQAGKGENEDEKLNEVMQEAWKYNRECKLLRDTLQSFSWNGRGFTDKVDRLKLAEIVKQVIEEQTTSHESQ
Chain of Ribosomal protein S6 kinase alpha-1 (Homo sapiens) (Q15418 whole entry): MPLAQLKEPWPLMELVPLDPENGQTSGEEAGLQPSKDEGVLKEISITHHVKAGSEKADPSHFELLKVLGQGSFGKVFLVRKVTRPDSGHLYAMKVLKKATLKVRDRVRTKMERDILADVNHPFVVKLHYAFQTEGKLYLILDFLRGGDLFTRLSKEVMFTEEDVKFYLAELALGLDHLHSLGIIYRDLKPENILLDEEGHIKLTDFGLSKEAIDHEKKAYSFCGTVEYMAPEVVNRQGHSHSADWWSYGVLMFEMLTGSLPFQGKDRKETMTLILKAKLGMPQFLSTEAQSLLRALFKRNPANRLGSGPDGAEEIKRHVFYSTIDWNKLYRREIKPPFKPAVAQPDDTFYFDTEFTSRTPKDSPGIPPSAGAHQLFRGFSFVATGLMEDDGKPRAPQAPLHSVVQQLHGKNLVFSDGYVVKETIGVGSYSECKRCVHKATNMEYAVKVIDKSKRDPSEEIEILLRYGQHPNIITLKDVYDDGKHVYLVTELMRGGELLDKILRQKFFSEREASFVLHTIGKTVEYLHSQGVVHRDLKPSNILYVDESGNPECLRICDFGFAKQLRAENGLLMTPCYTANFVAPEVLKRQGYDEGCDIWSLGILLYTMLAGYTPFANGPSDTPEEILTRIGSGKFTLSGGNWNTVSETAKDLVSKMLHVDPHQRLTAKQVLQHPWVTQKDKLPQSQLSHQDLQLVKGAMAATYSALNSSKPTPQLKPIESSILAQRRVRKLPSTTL

On to `Cc1cc([C@@H](C)Nc2ccccc2C(=O)O)c2nc(N3CCOCC3)cc(=O)n2c1` [AZD-6482], for which the IC50 in data set [1] was over 298 µM; in data set [2], over 1 mM. In addition, the inhibition in data set [3] is 21%; in data set [4], 11%; in data set [5] it was 1.6%; in data set [6], -7.5%; in data set [8], 9.9%; in data set [9], -4.2%. Moreover, in data set [10], the inhibition was determined as 15%. Moreover, the inhibition at 10 µM in [7] amounted to 2.1%. Further, the Activity with Rattus norvegicus is listed as 7.6 mM; in data set [11], “Non-Toxic”; in [12], 6 mmHg. In [13], the Vd was 48 L.
